Test results as given in ChEMBL document CHEMBL4385610, “Selective Inhibition of Histone Deacetylase 10: Hydrogen Bonding to the Gatekeeper Residue is Implicated” (J Med Chem, 2019).
Active and inactive are the calls of the source. No cut-off for these calls is given here.

Tests used:
[1] = molecular target: T1, Polyamine deacetylase HDAC10 (Homo sapiens, UniProt Q969S8); assay: Inhibition of dye-labeled tracer binding to HDAC10 (unknown origin) transfected in human HeLa cells measured after 2 hrs by nano-luciferase reporter gene-based BRET assay; assay type: cell-based
T1 sequence (Q969S8 whole entry): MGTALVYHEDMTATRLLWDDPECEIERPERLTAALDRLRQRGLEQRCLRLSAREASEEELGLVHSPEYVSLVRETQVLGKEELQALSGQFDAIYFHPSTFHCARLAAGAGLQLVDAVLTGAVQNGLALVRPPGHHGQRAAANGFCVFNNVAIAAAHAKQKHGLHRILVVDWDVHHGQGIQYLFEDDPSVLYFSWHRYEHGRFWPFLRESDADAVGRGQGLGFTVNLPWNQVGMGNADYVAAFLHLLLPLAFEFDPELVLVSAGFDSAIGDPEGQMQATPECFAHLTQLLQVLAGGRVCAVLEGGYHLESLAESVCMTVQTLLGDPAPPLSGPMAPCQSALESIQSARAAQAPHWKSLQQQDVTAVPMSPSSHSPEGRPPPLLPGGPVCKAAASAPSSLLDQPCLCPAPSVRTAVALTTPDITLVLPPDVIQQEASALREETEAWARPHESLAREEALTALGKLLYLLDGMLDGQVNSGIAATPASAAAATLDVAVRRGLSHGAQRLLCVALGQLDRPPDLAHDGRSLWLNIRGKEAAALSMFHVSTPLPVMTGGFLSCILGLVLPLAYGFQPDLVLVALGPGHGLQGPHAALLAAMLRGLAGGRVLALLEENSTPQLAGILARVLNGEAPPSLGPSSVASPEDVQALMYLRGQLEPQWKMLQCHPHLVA

[2] = molecular target: T1, Polyamine deacetylase HDAC10; assay: Inhibition of tubastatin-Alexa647-tracer binding to recombinant GST-tagged HDAC10 (unknown origin) measured after 1 hr by TR-FRET assay
[3] = molecular target: Histone deacetylase 3/Nuclear receptor corepressor 2 (HDAC3/NCoR2) (Homo sapiens, UniProt O15379); assay: Inhibition of human recombinant full length C-terminal His-tagged HDAC3 (1 to 428 residues)/N-terminal GST-tagged NCOR2 (395 to 489 residues) expressed in baculovirus infected insect cells measured after 40 mins by HDAC-Glo1/2 luminescent assay
Histone deacetylase 2 = Histone deacetylase 2 (Homo sapiens, UniProt Q92769); assay: Inhibition of recombinant full-length C-terminal His-tagged human HDAC2 expressed in baculovirus infected Sf9 insect cells measured after 40 mins by HDAC-Glo1/2 luminescent assay; assay type: cell-based
Histone deacetylase 1 = Histone deacetylase 1 (Homo sapiens, UniProt Q13547); assay: Inhibition of recombinant full-length C-terminal FLAG-fused/His-tagged human HDAC1 expressed in baculovirus infected Sf9 insect cells measured after 40 mins by HDAC-Glo1/2 luminescent assay
[4] = molecular target: T2, Protein deacetylase HDAC6 (Homo sapiens, UniProt Q9UBN7); assay: Inhibition of dye-labeled tracer binding to HDAC6 (unknown origin) transfected in human HeLa cells measured after 2 hrs by nano-luciferase reporter gene-based BRET assay; assay type: cell-based
T2 sequence (Q9UBN7 whole entry): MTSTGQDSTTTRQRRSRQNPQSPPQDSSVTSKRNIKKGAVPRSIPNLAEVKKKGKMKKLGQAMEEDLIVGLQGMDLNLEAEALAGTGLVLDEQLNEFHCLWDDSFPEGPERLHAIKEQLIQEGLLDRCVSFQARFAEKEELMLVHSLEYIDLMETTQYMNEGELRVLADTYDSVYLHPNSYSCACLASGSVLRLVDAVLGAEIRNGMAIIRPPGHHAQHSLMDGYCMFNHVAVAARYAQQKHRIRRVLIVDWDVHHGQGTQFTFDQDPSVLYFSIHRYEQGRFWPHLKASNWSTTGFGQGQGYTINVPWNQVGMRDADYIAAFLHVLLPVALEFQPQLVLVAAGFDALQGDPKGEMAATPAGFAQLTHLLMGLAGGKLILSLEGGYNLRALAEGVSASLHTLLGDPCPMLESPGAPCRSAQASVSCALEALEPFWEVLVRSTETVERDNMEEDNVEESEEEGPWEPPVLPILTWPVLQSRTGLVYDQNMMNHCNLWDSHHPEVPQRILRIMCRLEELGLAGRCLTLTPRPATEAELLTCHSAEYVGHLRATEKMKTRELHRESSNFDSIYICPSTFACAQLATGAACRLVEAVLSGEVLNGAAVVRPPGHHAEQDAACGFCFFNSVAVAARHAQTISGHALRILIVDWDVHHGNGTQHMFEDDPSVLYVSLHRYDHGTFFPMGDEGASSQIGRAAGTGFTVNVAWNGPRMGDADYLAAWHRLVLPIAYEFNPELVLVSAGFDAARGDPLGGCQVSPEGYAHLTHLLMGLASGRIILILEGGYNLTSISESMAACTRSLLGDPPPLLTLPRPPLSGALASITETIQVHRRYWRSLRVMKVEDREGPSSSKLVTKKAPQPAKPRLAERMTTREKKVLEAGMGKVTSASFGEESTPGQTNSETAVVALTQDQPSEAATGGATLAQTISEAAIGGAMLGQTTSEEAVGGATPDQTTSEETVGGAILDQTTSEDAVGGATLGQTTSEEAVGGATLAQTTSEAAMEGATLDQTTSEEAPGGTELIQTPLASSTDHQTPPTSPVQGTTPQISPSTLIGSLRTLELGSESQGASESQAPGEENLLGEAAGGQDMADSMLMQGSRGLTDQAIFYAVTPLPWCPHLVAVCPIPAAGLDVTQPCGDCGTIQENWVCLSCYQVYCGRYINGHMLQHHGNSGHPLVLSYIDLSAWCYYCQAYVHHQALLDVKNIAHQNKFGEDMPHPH
In short: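 Live-cell target engagement by BRET: cells overexpressing nano-luciferase-tagged HDAC6 or HDAC10 are given a dye-labelled tracer and the nano-luciferase substrate, and a competing binder disrupts BRET. pIC50 comes from pooled data of two biological replicates, each run in triplicate. The selectivity fold is taken from the HDAC10 and HDAC6 BRET values.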

Histone deacetylase 8 = molecular target: T3, Histone deacetylase 8 (Homo sapiens, UniProt Q9BY41); assay: Inhibition of recombinant human full length C-terminal His-tagged HDAC8 expressed in baculovirus infected insect cells measured after 40 mins by HDAC-Glo1/2 luminescent assay
T3 sequence (Q9BY41 whole entry): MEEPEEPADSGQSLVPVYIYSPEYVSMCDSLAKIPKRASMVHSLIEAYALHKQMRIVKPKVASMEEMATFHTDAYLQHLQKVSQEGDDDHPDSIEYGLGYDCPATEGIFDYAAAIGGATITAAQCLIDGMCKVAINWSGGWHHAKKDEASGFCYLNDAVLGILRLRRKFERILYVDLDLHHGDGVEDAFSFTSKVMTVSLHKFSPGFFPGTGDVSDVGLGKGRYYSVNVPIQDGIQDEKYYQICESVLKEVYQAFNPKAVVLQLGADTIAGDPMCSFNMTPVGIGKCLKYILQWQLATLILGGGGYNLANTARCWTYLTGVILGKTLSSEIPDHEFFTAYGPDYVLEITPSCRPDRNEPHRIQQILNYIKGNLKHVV

[5] = molecular target: T4, Protein deacetylase HDAC6 (Homo sapiens) (UniProt Q9UBN7); assay: Inhibition of HDAC6 in human BE(2)-C cells assessed as increase in tubulin acetylation at 10 uM measured after 24 hrs by Western blot analysis; assay type: cell-based
T4 sequence (whole entry): T2 sequence (Q9UBN7 whole entry)
In short: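 In the neuroblastoma BE(2)-C line, HDAC6 inhibition is read as tubulin acetylation by Western blot, comparing acetylated tubulin with total tubulin.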

Histone deacetylase 3/Nuclear receptor corepressor 2 (HDAC3/NCoR2), sequence (O15379 whole entry, the tested form may be a part): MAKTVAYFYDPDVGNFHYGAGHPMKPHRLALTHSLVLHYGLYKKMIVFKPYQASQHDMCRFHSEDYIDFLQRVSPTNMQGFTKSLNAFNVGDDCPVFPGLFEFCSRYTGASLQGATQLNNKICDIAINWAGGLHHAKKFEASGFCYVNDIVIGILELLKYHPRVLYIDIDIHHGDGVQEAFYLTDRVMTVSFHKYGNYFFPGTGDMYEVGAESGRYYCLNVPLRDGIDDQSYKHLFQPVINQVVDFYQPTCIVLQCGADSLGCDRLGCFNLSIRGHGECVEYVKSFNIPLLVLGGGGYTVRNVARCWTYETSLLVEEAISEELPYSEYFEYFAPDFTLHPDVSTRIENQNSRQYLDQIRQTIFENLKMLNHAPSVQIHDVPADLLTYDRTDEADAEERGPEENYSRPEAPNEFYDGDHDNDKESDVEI
Histone deacetylase 3/Nuclear receptor corepressor 2 (HDAC3/NCoR2), sequence (Q9Y618 whole entry, further chain, the tested form may be a part): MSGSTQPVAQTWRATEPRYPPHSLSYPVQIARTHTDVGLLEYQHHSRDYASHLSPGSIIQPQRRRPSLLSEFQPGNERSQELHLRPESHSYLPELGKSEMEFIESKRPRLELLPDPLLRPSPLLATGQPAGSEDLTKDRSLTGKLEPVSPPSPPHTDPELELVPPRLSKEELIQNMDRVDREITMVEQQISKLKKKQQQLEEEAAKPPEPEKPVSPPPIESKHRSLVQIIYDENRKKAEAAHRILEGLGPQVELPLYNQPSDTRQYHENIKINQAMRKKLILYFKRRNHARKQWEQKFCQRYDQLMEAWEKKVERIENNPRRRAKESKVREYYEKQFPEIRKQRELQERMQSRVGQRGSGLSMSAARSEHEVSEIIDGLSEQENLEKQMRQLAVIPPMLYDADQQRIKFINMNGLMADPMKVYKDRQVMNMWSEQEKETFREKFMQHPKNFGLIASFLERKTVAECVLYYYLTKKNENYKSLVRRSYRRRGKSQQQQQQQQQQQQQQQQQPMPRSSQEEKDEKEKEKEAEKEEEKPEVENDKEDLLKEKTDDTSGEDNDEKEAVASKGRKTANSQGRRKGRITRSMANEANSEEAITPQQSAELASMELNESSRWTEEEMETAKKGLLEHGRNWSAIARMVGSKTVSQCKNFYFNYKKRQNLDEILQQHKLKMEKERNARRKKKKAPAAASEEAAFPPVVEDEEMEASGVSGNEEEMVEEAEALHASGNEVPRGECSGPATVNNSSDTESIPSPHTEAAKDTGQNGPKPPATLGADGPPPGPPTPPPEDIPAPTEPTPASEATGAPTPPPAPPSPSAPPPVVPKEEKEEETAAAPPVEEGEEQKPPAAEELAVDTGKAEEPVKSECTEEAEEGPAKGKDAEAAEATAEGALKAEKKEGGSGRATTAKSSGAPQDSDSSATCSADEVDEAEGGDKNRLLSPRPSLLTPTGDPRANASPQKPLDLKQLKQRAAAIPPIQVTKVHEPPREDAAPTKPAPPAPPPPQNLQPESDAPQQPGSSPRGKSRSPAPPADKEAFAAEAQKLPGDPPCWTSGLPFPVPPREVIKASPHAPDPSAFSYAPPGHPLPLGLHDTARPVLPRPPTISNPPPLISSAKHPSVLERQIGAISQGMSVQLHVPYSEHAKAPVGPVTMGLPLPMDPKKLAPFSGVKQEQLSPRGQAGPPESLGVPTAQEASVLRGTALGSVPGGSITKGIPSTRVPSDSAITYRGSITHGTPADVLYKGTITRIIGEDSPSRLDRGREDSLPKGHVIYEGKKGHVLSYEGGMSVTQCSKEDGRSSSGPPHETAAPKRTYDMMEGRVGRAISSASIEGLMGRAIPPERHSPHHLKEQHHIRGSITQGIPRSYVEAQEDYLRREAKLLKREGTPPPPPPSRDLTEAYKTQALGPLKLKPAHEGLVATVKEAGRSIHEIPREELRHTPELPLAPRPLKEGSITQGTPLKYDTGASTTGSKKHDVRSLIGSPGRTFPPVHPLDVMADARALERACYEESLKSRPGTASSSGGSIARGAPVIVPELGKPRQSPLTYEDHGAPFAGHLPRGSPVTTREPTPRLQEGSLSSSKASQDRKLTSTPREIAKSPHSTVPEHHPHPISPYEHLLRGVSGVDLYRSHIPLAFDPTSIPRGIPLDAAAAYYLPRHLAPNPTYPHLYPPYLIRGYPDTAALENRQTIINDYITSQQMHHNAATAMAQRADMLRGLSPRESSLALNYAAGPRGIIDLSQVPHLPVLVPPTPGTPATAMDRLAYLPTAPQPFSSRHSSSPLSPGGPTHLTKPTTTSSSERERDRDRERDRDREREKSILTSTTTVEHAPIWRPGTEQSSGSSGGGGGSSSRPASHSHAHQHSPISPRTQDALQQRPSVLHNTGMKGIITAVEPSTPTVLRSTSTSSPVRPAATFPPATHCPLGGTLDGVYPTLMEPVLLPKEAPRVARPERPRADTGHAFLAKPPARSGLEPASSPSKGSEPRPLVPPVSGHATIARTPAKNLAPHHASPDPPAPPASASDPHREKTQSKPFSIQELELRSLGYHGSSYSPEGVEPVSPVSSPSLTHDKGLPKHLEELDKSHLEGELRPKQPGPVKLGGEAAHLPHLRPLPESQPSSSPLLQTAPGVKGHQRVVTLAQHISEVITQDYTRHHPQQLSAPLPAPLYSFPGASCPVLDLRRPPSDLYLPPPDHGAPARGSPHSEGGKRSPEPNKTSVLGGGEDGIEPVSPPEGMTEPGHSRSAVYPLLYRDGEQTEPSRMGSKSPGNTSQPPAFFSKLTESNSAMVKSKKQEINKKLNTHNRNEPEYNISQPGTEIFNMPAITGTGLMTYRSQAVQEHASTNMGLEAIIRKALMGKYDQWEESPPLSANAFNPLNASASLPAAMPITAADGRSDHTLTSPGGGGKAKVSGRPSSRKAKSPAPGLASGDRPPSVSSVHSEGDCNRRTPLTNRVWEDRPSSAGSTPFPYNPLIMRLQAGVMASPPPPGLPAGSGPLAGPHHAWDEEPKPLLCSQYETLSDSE
Histone deacetylase 2, sequence (Q92769 whole entry, the tested form may be a part): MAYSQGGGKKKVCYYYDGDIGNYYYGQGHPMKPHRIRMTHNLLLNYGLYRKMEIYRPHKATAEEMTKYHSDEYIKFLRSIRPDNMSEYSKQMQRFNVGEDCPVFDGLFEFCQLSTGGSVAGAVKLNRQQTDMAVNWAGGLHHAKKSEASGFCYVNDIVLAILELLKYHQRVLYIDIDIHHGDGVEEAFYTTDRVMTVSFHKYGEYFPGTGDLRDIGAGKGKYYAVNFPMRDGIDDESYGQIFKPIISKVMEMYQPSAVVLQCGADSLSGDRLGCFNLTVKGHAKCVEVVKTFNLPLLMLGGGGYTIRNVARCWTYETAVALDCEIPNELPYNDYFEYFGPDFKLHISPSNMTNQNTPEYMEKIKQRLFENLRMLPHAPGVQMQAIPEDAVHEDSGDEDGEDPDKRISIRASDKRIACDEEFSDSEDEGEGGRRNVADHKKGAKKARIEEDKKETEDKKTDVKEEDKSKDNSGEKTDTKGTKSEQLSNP
Histone deacetylase 1, sequence (Q13547 whole entry, the tested form may be a part): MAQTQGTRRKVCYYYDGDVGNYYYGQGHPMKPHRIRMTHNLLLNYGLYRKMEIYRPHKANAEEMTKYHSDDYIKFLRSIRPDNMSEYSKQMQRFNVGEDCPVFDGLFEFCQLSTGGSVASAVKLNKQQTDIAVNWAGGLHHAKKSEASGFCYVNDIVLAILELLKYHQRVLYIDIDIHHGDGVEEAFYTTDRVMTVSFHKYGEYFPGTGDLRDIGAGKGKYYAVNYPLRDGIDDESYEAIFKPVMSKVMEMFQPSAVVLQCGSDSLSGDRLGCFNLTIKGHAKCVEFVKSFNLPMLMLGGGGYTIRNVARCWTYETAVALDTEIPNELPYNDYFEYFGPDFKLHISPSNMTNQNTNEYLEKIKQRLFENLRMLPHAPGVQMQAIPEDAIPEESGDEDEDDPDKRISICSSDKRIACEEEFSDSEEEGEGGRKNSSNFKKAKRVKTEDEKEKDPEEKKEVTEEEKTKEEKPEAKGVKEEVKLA

IC50 [1] [nM] | IC50 [2] [nM] | IC50 [3] [nM] | IC50 (Histone deacetylase 2) [nM] | IC50 (Histone deacetylase 1) [nM] | IC50 [4] [nM] | IC50 (Histone deacetylase 8) [nM] | inhibition [5] | SMILES
794 | 316 | – | – | – | – | – | – | CC(C)(C)OC(=O)Nc1ccc(-c2cc(C(=O)NCCCCCCC(=O)NO)no2)cc1
631 | 316 | 3160 | 12600 | 2510 | 31.6 | 1580 | – | Cc1c(C)n(Cc2ccc(C(=O)NO)cc2)c2ccccc12
200 | 126 | – | – | – | 63.1 | – | – | COCCc1cn(Cc2ccc(C(=O)NO)cc2)c2ccccc12
398 | 126 | – | – | – | – | – | – | C#Cc1cccc(Nc2ncnc3cc(OC)c(OCCCCCCC(=O)NO)cc23)c1 [CUDC-101]
2510 | 1000 | – | – | – | 63.1 | – | – | O=C(NO)c1ccc(Cn2c3c(c4ccccc42)CCCC3)cc1
> 39800 | 5010 | – | – | – | 2000 | – | Active | CC(C)(C)c1cc2ccccc2n1Cc1ccc(C(=O)NO)cc1
316 | 79.4 | – | – | – | – | – | – | O=C(NO)c1ccc(CC(=O)N(CCO)c2ccccc2)cc1
3.98 | 3.98 | 398 | 6310 | 794 | 158 | 316 | – | O=C(NO)c1ccc(Cn2cc(CN3CCCC3)c3ccccc32)cc1
158 | 200 | 3980 | 25100 | 3160 | 63.1 | 3980 | – | CN1CCc2c(n(Cc3ccc(C(=O)NO)cc3)c3ccccc23)C1
1000 | 631 | 1260 | 7940 | 1580 | 20 | 794 | – | O=C(NO)c1ccc(Cn2c3c(c4ccccc42)COCC3)cc1
398 | 316 | – | – | – | 126 | – | – | O=C(NO)c1ccc(Cn2c3c(c4ccccc42)CSCC3)cc1
39.8 | 10 | – | – | – | – | – | – | Cn1cc(CNCC2CCN(c3ncc(C(=O)NO)cn3)CC2)c2ccccc21 [QUISINOSTAT]
3980 | 2000 | – | – | – | 39.8 | – | – | O=C(NO)c1ccc(Cn2c3ccccc3c3ccccc32)cc1
200 | 79.4 | – | – | – | 31.6 | – | – | O=C(NO)c1ccc(Cn2cc(CCO)c3ccccc32)cc1
5.01 | 5.01 | 158 | 2000 | 316 | 126 | 398 | – | CN1CCCC1c1cn(Cc2ccc(C(=O)NO)cc2)c2ccccc12 (racemic)
158 | 63.1 | – | – | – | 63.1 | – | – | O=C(NO)c1ccc(Cn2ccc3ccccc32)cc1
2000 | 501 | – | – | – | 79.4 | – | – | CC(=O)N1CCc2c(c3ccccc3n2Cc2ccc(C(=O)NO)cc2)C1
– | 20 | 794 | 7940 | 1260 | 126 | 794 | – | CN(C)Cc1nn(Cc2ccc(C(=O)NO)cc2)c2ccccc12
251 | 158 | – | – | – | 79.4 | – | – | CC(C)(C)OC(=O)NCc1cn(Cc2ccc(C(=O)NO)cc2)c2ccccc12
50.1 | 25.1 | 501 | 3160 | 631 | 79.4 | 398 | – | Cn1cncc1-c1cn(Cc2ccc(C(=O)NO)cc2)c2ccccc12

SMILES | IC50 [1] [nM] | IC50 [2] [nM] | IC50 [3] [nM] | IC50 (Histone deacetylase 2) [nM] | IC50 (Histone deacetylase 1) [nM] | IC50 [4] [nM] | IC50 (Histone deacetylase 8) [nM] | inhibition [5]
O=C(CCCCCCNC(=O)c1cnc(N(c2ccccc2)c2ccccc2)nc1)NO [RICOLINOSTAT] | 1580 | 126 | – | – | – | – | – | –
CN(C)Cc1cn(Cc2ccc(C(=O)NO)cc2)c2ccccc12 | 3.98 | 5.01 | 631 | 6310 | 1000 | 158 | 398 | –
CN(C)CCc1cn(Cc2ccc(C(=O)NO)cc2)c2ccccc12 | 25.1 | 20 | – | – | – | – | – | –
